Measurements taken from article PMC9789792 (Inorganic chemistry, 2022).
Read-outs that look alike come from different tables or passages of the source.

Columns and labels:
SadX [1] = assay: SadX activity assay: conversion of 1a in the presence of salts; format: biochemical; conditions: 10 μM SadX, 1 mM 1a, 50 mM salt, overnight, room temperature
SadX [2] = format: biochemical; conditions: for Km: KM for salt; for Km / kcat: hydroxylation of 1a (1 mM) to give 1b by 0.5 μM SadX, varying [salt]; for Kinetic behaviour of 1b formation as a function of salt concentration: saturating 1a (1 mM), SadX
Fe(II) center in SadX = assay: UV-vis titration of anion binding; conditions: SadX-His/Fe(II)/αKG, 100 mM HEPES pH 7.5
Procedure, shortened: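 Anaerobic (N₂ glovebox, degassed buffer): SadX-His (0.51 mM, 0.5 μmol) plus FeSO₄ (0.375 μmol) in 100 mM HEPES pH 7.5, 23 °C, quartz cuvette. αKG (5 μmol) added, then anion salt (10–200 mM stocks). Spectra 350–800 nm, dilution-corrected. Difference spectra taken versus initial SadX-His/Fe(II) and zeroed at 800 nm. λmax absorbances fitted to single-site saturation binding for KD.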

SadX [3] = assay: Steady state kinetic analysis of SadX with varying concentrations of 1a; format: biochemical

Fold improved kcat/KM relative to that in the absence of salt (SadX [3]; SadX, hydroxylation of 1a) [fold]	Compound	Conversion of 1a (to 1b) (SadX [1])	Km (SadX [2]) [µM]	kcat (SadX [2]) [s⁻¹]	Kd (Fe(II) center in SadX; Blue-shifted Absorbance) [µM]	Kd (Fe(II) center in SadX; Red-shifted Absorbance) [µM]	Kinetic behaviour of 1b formation as a function of salt concentration (SadX [2])	Fold by which hydroxylation kcat/KM exceeds WT SadA (SadX [3]; SadX, hydroxylation of 1a) [fold]	kcat (SadX [3]; azidation of 1a by SadX to give 1eN3, varying [1a])
	N#C[O-].[Na+] [cyanate]	high conversion							
	bromide	significantly lower conversion							
	O=C[O-].[Na+] [NaOC(O)H]		450	0.122	530	470			
	[N-]=[N+]=[N-].[Na+] [NaN3]		14	0.953	2650	600	exhibit saturation kinetics	12	8.72 10^−3 s^−1
	[Cl-].[Na+] [NaCl]		4160	0.197	600	490	exhibit saturation kinetics		
16	[Cs+].[F-] [CsF]		12000	0.357	460	450			
	F[P-](F)(F)(F)(F)F.[NH4+] [NH4PF6]	trace conversion					does not follow Michaelis Menten kinetics		
	CC(=O)O [acetate]	low conversion							
